Series [1] is described as follows: Water solubility was determined. It counts as ADME. In a few lines:
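Excess compound stirred in pH 7.4 phosphate buffer 3 h (25 °C), filtered 0.45 μm; saturated solution absorbance read at each compound's UV maximum and concentration derived against a standard solution; reported in mM.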

Series [2] deals with T1, Glucocorticoid receptor (Homo sapiens) (UniProt P04150).
T1 sequence (whole entry): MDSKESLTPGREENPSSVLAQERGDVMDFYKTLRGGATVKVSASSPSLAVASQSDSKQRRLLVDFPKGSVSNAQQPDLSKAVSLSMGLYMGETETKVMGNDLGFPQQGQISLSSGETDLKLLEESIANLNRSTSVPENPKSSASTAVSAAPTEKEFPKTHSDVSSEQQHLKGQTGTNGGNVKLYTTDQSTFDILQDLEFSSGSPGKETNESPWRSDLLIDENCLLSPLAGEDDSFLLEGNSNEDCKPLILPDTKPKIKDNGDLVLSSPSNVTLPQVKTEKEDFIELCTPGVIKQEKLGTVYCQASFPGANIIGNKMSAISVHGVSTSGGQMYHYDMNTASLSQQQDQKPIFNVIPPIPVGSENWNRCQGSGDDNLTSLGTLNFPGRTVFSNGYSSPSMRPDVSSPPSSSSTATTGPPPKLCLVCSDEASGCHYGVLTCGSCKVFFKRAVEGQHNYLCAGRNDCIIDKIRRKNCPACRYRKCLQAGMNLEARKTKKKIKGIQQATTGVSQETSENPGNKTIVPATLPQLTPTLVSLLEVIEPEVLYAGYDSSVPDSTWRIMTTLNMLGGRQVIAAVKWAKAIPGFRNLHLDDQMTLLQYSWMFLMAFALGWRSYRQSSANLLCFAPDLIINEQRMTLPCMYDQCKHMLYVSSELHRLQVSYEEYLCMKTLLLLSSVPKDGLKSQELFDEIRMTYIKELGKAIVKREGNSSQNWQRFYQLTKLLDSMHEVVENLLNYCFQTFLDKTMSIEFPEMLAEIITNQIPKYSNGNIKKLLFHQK
Briefly: Inhibition of [3H]dexamethasone binding to glucocorticoid receptor of human blood mononuclear cells. In a few lines:
(§1)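 PBMC isolated from human blood by histopaque gradient; 1×10^6 cells in RPMI with 1% glutamine given 50 nM [3H]dexamethasone plus compound at 1 μM (from 10 mM DMSO stock; control 0.1% DMSO), 1 h at 37 °C. Four ice-cold PBS washes, bound label by scintillation minus nonspecific binding; fmol/mL and % specific displacement; n = 3.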

Series [3] has as its target T1, Glucocorticoid receptor (Homo sapiens). Put plainly: Displacement of [3H]dexamethasone from glucocorticoid receptor of human blood mononuclear cells at 1 uM. In a few lines:
as §1
In general terms: In a radioligand displacement assay an active substance lowers the binding of a labelled ligand.

Series [4] is filed under the species Mus musculus. Put plainly: Compound was tested for the inhibition of neutrophil (PMN) extravasation in the zymosan-induced peritonitis mouse. The format is functional. Further details: unit: PMN per peritoneal cavity. The method in brief:
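Mice dosed i.p. at 13.8 μmol/kg (equimolar to 5 mg/kg prednisolone) 1 h before i.p. zymosan (1 mg in 0.5 mL saline); vehicle peanut oil. Polymorphonuclear cells recruited per peritoneal cavity counted at 4 h; % inhibition vs vehicle group; mean ± SEM, n = 5 mice/group; ANOVA with Bonferroni.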

The text below walks through data of ChEMBL document CHEMBL1148400, “Synthesis of nitro esters of prednisolone, new compounds combining pharmacological properties of both glucocorticoids and nitric oxide” (J Med Chem, 2004).

In brackets after ≈: the same amount, converted by molar mass.

As a reminder, the solubility is the concentration that dissolves in the medium under given conditions. `C[C@]12C=CC(=O)C=C1CCC1C2[C@@H](O)C[C@@]2(C)C1CC[C@]2(O)C(=O)COC(=O)c1ccc(CO[N+](=O)[O-])cc1` (some centres undefined) had a solubility in series [1] of 7 µM (≈ 3.78 µg/mL). In series [2], this compound showed a [3H]dexamethasone bound of 6.6 fmol/mL. The same compound gave a Displacement in series [3] of 47%. The Activity in series [4] turned out to be 4100000.

With `C[C@]12C=CC(=O)C=C1CCC1C2[C@@H](O)C[C@@]2(C)C1CC[C@]2(O)C(=O)COC(=O)c1cccc(CO[N+](=O)[O-])c1` (some centres undefined), the [3H]dexamethasone bound in series [2] turned out to be 19.8 fmol/mL.

In series [2], `C[C@]12C=CC(=O)C=C1CCC1C2[C@@H](O)C[C@@]2(C)C1CC[C@]2(O)C(=O)COC(=O)c1ccc(CO)cc1` (some centres undefined) yielded a [3H]dexamethasone bound of 5.3 fmol/mL. The compound also returned a Displacement in series [3] of 57%.

The compound `C[C@]12C=CC(=O)C=C1CC[C@@H]1[C@@H]2[C@@H](O)C[C@@]2(C)[C@H]1CC[C@]2(O)C(=O)CO` [PREDNISOLONE] came in with a solubility in series [1] of 270 µM (≈ 97.3 µg/mL). In series [2], this compound returned a [3H]dexamethasone bound of 5.5 fmol/mL. This compound also came in with a Displacement in series [3] of 56%.

`C[C@]12C=CC(=O)C=C1CCC1C2[C@@H](O)C[C@@]2(C)C1CC[C@]2(O)C(=O)COC(=O)CN1CCC(CCCO[N+](=O)[O-])CC1` (some centres undefined): in series [1], the solubility is 150 µM (≈ 88.3 µg/mL). For the same compound, the [3H]dexamethasone bound in series [2] is 2.3 fmol/mL. In addition, the Displacement in series [3] is 81%.

Take `C[C@]12C=CC(=O)C=C1CCC1C2[C@@H](O)C[C@@]2(C)C1CC[C@]2(O)C(=O)COC(=O)c1ccccc1CO[N+](=O)[O-]` (some centres undefined): in series [2], the [3H]dexamethasone bound is 8.7 fmol/mL. This compound also yielded a Displacement in series [3] of 30%.

For `C[C@]12C=CC(=O)C=C1CCC1C2[C@@H](O)C[C@@]2(C)C1CC[C@]2(O)C(=O)COC(=O)CCCO[N+](=O)[O-]` (some centres undefined), the [3H]dexamethasone bound in series [2] was found to be 1.6 fmol/mL. The same compound yielded a Displacement in series [3] of 87%. This compound gave an Activity in series [4] of 9100000.

For `C[C@]12C=CC(=O)C=C1CCC1C2[C@@H](O)C[C@@]2(C)C1CC[C@]2(O)C(=O)COC(=O)CN1CCN(CCCO[N+](=O)[O-])CC1` (some centres undefined), in series [1], the solubility was determined as 53300 µM (≈ 31400 µg/mL). The same compound displayed a [3H]dexamethasone bound in series [2] of 2.1 fmol/mL. In addition, the Displacement in series [3] worked out at 83%. Also, the Activity in series [4] came to 7800000.

In series [1], `C[C@]12C=CC(=O)C=C1CCC1C2[C@@H](O)C[C@@]2(C)C1CC[C@]2(O)C(=O)COC(=O)CN1CCN(CCO[N+](=O)[O-])CC1` (some centres undefined) gave a solubility of 21300 µM (≈ 12300 µg/mL). This compound also displayed a [3H]dexamethasone bound in series [2] of 4.2 fmol/mL. The Displacement in series [3] stood at 66%. In addition, the Activity in series [4] was 9000000.

Compound `C[C@]12C=CC(=O)C=C1CCC1C2[C@@H](O)C[C@@]2(C)C1CC[C@]2(O)C(=O)COC(=O)CN1CCC(CCO[N+](=O)[O-])CC1` (some centres undefined) gave a solubility in series [1] of 710 µM (≈ 408 µg/mL). In addition, in series [2], the [3H]dexamethasone bound was 1.7 fmol/mL. Also, the Displacement in series [3] amounted to 86%.
